According to ChEMBL document CHEMBL3877241 (J Med Chem, 2016):
Calls of active or inactive are those of the source. No cut-off for these calls is given here.

Experiments:
[1] = Antiproliferative activity against human HCT116 cells after 72 hrs by MTT assay; type: functional, cell-based; conditions: HCT-116, 72 h
Outline: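 MTT viability after 72 h exposure. Cells seeded at 2500/well and left 24 h before compound addition; DMSO at 0.5% v/v final. MTT added in FBS-free medium for 3 h at 37 °C, formazan dissolved in DMSO, absorbance read at 570 nm. IC50 from a sigmoidal fit of % viability vs log concentration; triplicates on separate occasions using two different stock solutions.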

[2] = target: Phosphatidylinositol 4,5-bisphosphate 3-kinase catalytic subunit gamma isoform (Homo sapiens, UniProt P48736); assay: Inhibition of human PI3Kgamma (S144 to A1102 residues) expressed in mammalian expression system by KINOMEScan assay
Chain of Phosphatidylinositol 4,5-bisphosphate 3-kinase catalytic subunit gamma isoform (P48736 whole entry, the tested form may be a part, canonical isoform): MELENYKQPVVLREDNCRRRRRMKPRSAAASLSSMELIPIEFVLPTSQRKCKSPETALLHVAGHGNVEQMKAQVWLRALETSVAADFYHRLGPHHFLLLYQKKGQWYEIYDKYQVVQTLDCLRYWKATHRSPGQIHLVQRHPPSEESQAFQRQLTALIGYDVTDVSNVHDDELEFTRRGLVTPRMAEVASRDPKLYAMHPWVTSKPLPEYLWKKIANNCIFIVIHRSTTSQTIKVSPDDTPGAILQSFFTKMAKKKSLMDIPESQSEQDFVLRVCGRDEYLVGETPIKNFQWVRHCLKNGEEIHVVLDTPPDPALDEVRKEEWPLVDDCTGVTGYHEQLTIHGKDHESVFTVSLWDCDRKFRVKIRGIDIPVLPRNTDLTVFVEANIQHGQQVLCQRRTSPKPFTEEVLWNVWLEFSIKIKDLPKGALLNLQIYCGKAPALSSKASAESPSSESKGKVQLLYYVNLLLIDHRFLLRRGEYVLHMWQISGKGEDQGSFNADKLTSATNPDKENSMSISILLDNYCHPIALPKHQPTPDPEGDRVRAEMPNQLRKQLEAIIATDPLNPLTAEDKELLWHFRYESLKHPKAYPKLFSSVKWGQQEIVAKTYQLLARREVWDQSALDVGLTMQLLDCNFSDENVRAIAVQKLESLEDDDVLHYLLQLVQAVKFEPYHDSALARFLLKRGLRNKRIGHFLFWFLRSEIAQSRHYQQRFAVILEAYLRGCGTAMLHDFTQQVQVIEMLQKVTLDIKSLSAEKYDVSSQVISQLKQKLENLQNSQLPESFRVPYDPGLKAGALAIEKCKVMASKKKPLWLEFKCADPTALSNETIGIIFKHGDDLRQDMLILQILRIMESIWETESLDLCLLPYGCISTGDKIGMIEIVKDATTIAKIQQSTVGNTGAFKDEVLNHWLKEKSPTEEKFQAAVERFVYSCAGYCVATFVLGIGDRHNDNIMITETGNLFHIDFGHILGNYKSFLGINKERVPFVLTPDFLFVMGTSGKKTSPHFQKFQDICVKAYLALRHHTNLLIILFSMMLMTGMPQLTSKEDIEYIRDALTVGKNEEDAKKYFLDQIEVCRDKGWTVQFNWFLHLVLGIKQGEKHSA

[3] = target: Tyrosine-protein kinase JAK2 (Homo sapiens, UniProt O60674); assay: Inhibition of JAK2 in IL-6-stimulated human MOLM14 cells assessed as suppression of STAT3 phosphorylation at TY705 residue at 1.5 uM pretreated for 3 hrs followed by IL-6 stimulation by immunoblot method; type: cell-based; conditions: MOLM-14
Chain of Tyrosine-protein kinase JAK2 (O60674 whole entry): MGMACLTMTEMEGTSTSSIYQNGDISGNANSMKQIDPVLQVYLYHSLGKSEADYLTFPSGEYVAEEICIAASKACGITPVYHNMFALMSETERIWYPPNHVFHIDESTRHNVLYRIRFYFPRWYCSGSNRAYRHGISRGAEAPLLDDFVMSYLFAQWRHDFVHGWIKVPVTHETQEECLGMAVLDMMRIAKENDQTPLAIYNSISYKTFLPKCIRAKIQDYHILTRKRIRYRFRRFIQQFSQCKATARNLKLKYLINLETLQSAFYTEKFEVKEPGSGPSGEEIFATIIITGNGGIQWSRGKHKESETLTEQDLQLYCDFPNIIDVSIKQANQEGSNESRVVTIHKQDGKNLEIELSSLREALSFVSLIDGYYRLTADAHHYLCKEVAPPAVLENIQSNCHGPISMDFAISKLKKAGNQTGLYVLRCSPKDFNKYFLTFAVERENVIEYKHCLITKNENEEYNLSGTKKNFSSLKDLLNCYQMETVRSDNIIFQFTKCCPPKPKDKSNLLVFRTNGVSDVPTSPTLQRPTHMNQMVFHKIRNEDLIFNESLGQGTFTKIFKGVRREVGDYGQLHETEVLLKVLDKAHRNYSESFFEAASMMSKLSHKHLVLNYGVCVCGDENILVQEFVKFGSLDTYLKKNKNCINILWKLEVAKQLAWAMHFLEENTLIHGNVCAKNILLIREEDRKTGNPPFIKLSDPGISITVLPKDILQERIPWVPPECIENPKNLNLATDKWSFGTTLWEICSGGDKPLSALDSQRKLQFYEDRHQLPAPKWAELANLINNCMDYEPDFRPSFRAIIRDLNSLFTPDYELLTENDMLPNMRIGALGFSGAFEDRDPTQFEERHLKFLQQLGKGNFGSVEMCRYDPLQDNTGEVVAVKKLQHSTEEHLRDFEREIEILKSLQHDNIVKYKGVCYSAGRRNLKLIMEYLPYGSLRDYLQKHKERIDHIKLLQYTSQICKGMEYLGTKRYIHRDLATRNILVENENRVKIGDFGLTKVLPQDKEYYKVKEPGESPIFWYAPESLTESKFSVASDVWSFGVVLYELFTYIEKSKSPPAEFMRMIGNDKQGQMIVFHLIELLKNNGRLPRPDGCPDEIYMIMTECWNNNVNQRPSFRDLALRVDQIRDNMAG
Outline: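 Cells (at least 3x10^6 per condition; KMS-12-BM or MOLM-14) pretreated with compound for 3 h, then stimulated with IL-6 10 ng/mL for 15 min. Cells lysed, equal protein run on SDS-PAGE and transferred to PVDF. Immunoblotted for p-STAT3 (Tyr705), with membranes re-probed for total STAT3. Reference JAK2 inhibitor control at 2 µM (KMS-12-BM) or 0.1 µM (MOLM-14).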

Question: For `O=C(CCCCCCOc1ccc2cc1COC/C=C/COCc1cccc(c1)-c1ccnc(n1)N2)NO`, which IC50 [1] is on record?
Answer: 2.23 µM

Question: And the IC50 [2]?
Answer: 0.01 to 1 µM

Question: What about the inhibition [3] of the same compound?
Answer: Active
